Consider 167 variants from the RNAGym collection of RNA variant scans (doi:10.1126/science.aae0568).

B1: tRNA (parent)
chain: GUUCCGUUGGCGUAAUGGUAACGCGUCUCCCUCCUAAGGAGAAGACUGCGGGUUCGAGUCCCGUACGGAACG

Variants at the floor of the assay were thinned out.

In this data set the parent is B1. Put plainly: yeast fitness relative to wild type (ratio to wild type); higher = fitter; tRNA-Arg(CCU), competitive growth, 37 C, YPD. In short, it runs like this: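 Genotype frequency changes were the basis for Darwinian fitness relative to wild type. The frequencies came from 100-nucleotide paired-end sequencing of gene amplicons from the start population and each end population of pooled yeast strains with tRNA-Arg(CCU) gene variants at the native locus. Competition ran in YPD at 37°C for 24 hours in six replicates, genotypes needed ≥ 100 starting reads, and estimates < 0.5 were set to 0.5.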
With U2G G17A G23A G38C A40G, the yeast fitness worked out at 0.694. For the variant U3C C24G C31U C55A, the yeast fitness was no more than 0.5. Consider U3C C31A C49A, for which the yeast fitness was no more than 0.5. With U3A G23A U32A the figure was no more than 0.5. As to U3C C49A, the yeast fitness came to 0.599. On to U3C G17A, for which the yeast fitness amounted to 0.831. Next, U2G U19A A21G G39C C60G G67C: no more than 0.5; U3C A14G C30G A43C: no more than 0.5. Next, U3A U19A C61U A70U: 0.551; U3C C4G C66G: no more than 0.5; U2G U32C C33G C62U: 0.535. Next, U3A C22G C31G: no more than 0.5; U3A U28C C29G: no more than 0.5.

Turning to U3A U8C A36U U53G, the yeast fitness is no more than 0.5. Next, U3A G50C G51C G56A: no more than 0.5. With U3A U7C the figure was 0.839. For the variant U3A C30G A36G C46G, the yeast fitness is no more than 0.5.

As for U3C A36G C61U, the yeast fitness amounted to 0.623. Next, U2G U47G G67U: no more than 0.5; U2G U16G C27A A36C G51A: 0.536; U3C C31U A57G: 0.778. For the variant U3A G39C A45G G50A, the yeast fitness was no more than 0.5. Next, U2G U26G C30U U59G U64G G68A: no more than 0.5. Next, U2G G12A C34A A37G: no more than 0.5; U3C G23A C27G C33A: no more than 0.5; U3C A15C U47G U54A G58A: no more than 0.5. Consider U3C C4A G23A C31G A40C, for which the yeast fitness is no more than 0.5.

For U3A A36U A37G, the yeast fitness is no more than 0.5. With U3C A40U A45U G52A, the yeast fitness was no more than 0.5.

With U3A G17A C22U, the yeast fitness was determined as 0.559. With U3C A45C C49U the figure was 0.712; with U3C U13C U19A C22U G68C, no more than 0.5; with U3A C27A C30U G41C A43U C49A, no more than 0.5. Next, U3C A45U C49G: 0.678; U3C G9A A69U: 0.882. Regarding U3A G6A A14U C33G, the yeast fitness is no more than 0.5. For U3A U16A C22U A36C G38U G48C, the yeast fitness was no more than 0.5.

For U3A G41C G63C A65U, the yeast fitness was no more than 0.5.

Consider U3A C33G A43G G58A G67A A69U, for which the yeast fitness was no more than 0.5. Next, U3C U8C U13C: 0.548; U3A C11A C33U G58C: no more than 0.5; U3A C5G A21U C22U G41A A43C G51C C66U G67U: no more than 0.5. On to U3A A20G C29U G48C, for which the yeast fitness is no more than 0.5. Next, U2G G17C C33U U47A A69U: no more than 0.5; U3A C22U U28A A37U G51C C66U: no more than 0.5; U3A G25A U26G: 0.535. As for U3A A14C A42C U47C, the yeast fitness is no more than 0.5. Turning to U3A C31U A40C U64A, the yeast fitness was no more than 0.5. Take U3C A21U G38C: the yeast fitness is 0.668. In the case of U3C A45U G51C, the yeast fitness is 0.574. For the variant U3A G38A, the yeast fitness was found to be 0.787.

Take U3A A45U C46G G52A: the yeast fitness came out at 0.613. Next, U3A G23C A45G: no more than 0.5. Next, U3C A14U A37U: no more than 0.5. U3A G23A A70G: the yeast fitness turned out to be 0.561. Next, U3A C22U C24A C27U A43C: 0.522; U3C U8A: 0.639. Consider U3C U8C, for which the yeast fitness was 0.906. Next, U3A C29G G50A: no more than 0.5; U2G G39C: 0.715; U3A A65C: 0.879.

For U3A U7A U32C G41A, the yeast fitness was no more than 0.5. With U2G G10C U35G C46U A65C G67C the figure was no more than 0.5. Consider U3A C4U U8A G10A A21G U53A A65C A70G, for which the yeast fitness was no more than 0.5. With U3A C30G C33U C55U, the yeast fitness is no more than 0.5. With U3A C55U the figure was 0.876; with U3A G39A C49U, 0.559; with U3C C27U G50A, 0.648.

With U3A C30U, the yeast fitness came to 0.822. With U2G U19A A21G A42C G48C C49A the figure was no more than 0.5; with U3A G25A G38A, 0.583.

For U3A C11A C33U, the yeast fitness turned out to be 0.502.

Consider U3A U13C G25A, for which the yeast fitness was 0.67. On to U3A C5U C31A A45C C46G G52C, for which the yeast fitness is no more than 0.5. With U3C C5U the figure was 0.836. With U3C A20G C24U G52A A57U C62A, the yeast fitness is no more than 0.5.

With U3C U8A U19A U54G, the yeast fitness is no more than 0.5. Next, U3A U19A C24U: 0.74; U3C C62U: 0.904. For the variant U3C U13A C31U G41A A57C A70U, the yeast fitness was no more than 0.5. With U3A C4U G48U the figure was no more than 0.5. Next, U3A U16C C33G C62U: no more than 0.5; U3C A14U A15C C31G A43U: no more than 0.5.

Turning to U3C G48A G67C, the yeast fitness was found to be 0.653. Regarding U2G U7G U16C C24U C34U G50A U54C A65U, the yeast fitness was no more than 0.5. Next, U3A C5G G56U: no more than 0.5; U3C C30U: 0.879. Next, U3A G18A C49G C55G C60A C62A G68A A69U: 0.623; U3A U47G G67A A69U: no more than 0.5. Consider U3A C5U C33G, for which the yeast fitness came out at 0.639. With U3A C4U C31A C66G G68C the figure was no more than 0.5; with U3A G6A U16A C24G A37U C49U G67A, no more than 0.5; with U3C A15G G68C, 0.618. Next, U3C C5U G39C: 0.57; U3A C22G C24U C33A G58A: no more than 0.5; U3C U8A A15C: no more than 0.5. With U3A G10C G39C G48A the figure was no more than 0.5; with U3C A36G G39C C55U C66U, no more than 0.5.

Consider U3A C11G C61A, for which the yeast fitness is no more than 0.5. U3C G25C C49U: the yeast fitness is 0.758.

As for U3A C5A C30G G38C C61A, the yeast fitness was 0.655. Next, U3C G9A C62G: 0.681; U3A C34A A69G: no more than 0.5. For the variant U3A U19A C62U, the yeast fitness came to 0.776.

U3C G12A G50A: the yeast fitness is 0.662.

Take U3A C5U C46A: the yeast fitness was 0.724.

For the variant U2G G12A C55U C61A, the yeast fitness is no more than 0.5. With U3A C5A G6C A15G U16A U26G C60G C61U the figure was 0.514; with U3C G41A U53G U59A C62G, no more than 0.5; with U3A C62U G63C, no more than 0.5.

On to U3A U59A, for which the yeast fitness is 0.658. Next, U3A U59G: 0.81; U3A A40G A42G A57C C66U: no more than 0.5; U3C G9A U13G U26C: no more than 0.5. Turning to U3C C4G G23C, the yeast fitness is no more than 0.5. With U3A C27G A43G the figure was no more than 0.5; with U3C G25U U64G, no more than 0.5.

For the variant U3C G10C C27U C66U, the yeast fitness was no more than 0.5. With U3C A40U the figure was 0.976. Next, U3C C5G A20G G63C C66G: no more than 0.5; U3A A14G C46G: 0.62. Next, U3A A15C G44A A57U: no more than 0.5; U3A G67A: 0.684. U3A G38C G41C A65G: the yeast fitness turned out to be 0.78. For U3A G9C C46G, the yeast fitness came out at 0.533. For U3C C24A C66U, the yeast fitness is no more than 0.5. On to U2G G10C G56C A69U, for which the yeast fitness was no more than 0.5. With U3C A43C A65U the figure was 0.604; with U3A C5A G6C A37C A45U G68C, no more than 0.5; with U3C G41A A65C, 0.51. In the case of U3A C30G C31U, the yeast fitness was no more than 0.5.

Take U3A A65C A70U: the yeast fitness worked out at 0.66. With U3C C31U A42G U54A the figure was no more than 0.5; with U3C U8C C30G U35C A42G C49U G56A G58A A70C, no more than 0.5; with U3C C11A C31A C49G G58C, no more than 0.5. In the case of U3A A14C A20C U64A, the yeast fitness was no more than 0.5.

Consider U3A C5U A42G G52C A57G, for which the yeast fitness is no more than 0.5. As to U3A A57U A65C A69C, the yeast fitness came to 0.593. Next, U3C C46G: 0.912; U3C C46A: 0.912; U3C A57C U64A: no more than 0.5. Next, U3A G48A A57U: 0.591. On to U3A A14U C60G C61U C62G A65U, for which the yeast fitness was no more than 0.5.

Consider U3C C11G C34G A36C G52A C60G, for which the yeast fitness was no more than 0.5. Next, U3C A14C: 0.703; U3A C22U G39A C66U A69C: no more than 0.5. Next, U3C C27A: 0.706. With U3C C5G G9A C11G C66U the figure was no more than 0.5. Turning to U3C C46A G67A A70C, the yeast fitness was 0.556.

On to U3C A21U C34A G52A C61G G63A, for which the yeast fitness was no more than 0.5. Next, U3C A42U G63A: no more than 0.5. Next, U3A G41C C66A: 0.527. With U3A C5A A45C G50C U64C the figure was 0.54; with U3A C27U A37G G41C U64C A70C, no more than 0.5; with U3A C4G A43G, no more than 0.5. Turning to U3C G12A A57C C61A A69C, the yeast fitness was no more than 0.5. With U3A C31G the figure was 0.845; with U3C A20C A45C C49U, no more than 0.5. Next, U3C C31U A70U: 0.865; U3C A40U C49A C62A: no more than 0.5; U2G U7C G18C A42U C49G: no more than 0.5.

As to U3C C31U G52A, the yeast fitness turned out to be 0.671. Consider U3C C66A, for which the yeast fitness stood at 0.711. In the case of U3C C66U, the yeast fitness is 0.904. With U3C C11A C31A G67U the figure was no more than 0.5; with U3A C5A A45C G50C C61U G68A, no more than 0.5; with U3C C31U A36U G39C, no more than 0.5.
